Tested on: Salmonella typhimurium
Test: Antimutagenic activity in Salmonella Typhimurium TA102 assessed as protection against hydrogen peroxide-induced mutation at 2 ug/plate after 2 days by modified Ames test
Assay type: functional, Salmonella enterica subsp. enterica serovar Typhimurium
Conditions: not given
Outline: (§1)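 S. typhimurium TA102 grown 15 h at 37 °C in Oxoid Nutrient Broth No. 2 with shaking to about (1-2) × 10^8 cells/mL. Culture in histidine/biotin-supplemented top agar with 100 μg hydrogen peroxide and test compound. Plated on Vogel-Bonner E medium, 37 °C for 2 days. His+ revertants scored on 3 plates, averaged, and % protection taken relative to mutagen-induced revertants minus spontaneous revertants.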

| Structure (SMILES) | Activity [%] |
| --- | --- |
| COc1ccc2ccc(=O)oc2c1 [HERNIARIN] | 10 |
| O=c1ccc2ccc(OCC3CCCCC3)cc2o1 [UMBELLIFERONECYCLOHEXYLMETHYL ETHER] | 0 |
| C#CC(C)(C)Oc1ccc2ccc(=O)oc2c1 | 0 |
| CC(C)=CCOc1ccc2ccc(=O)oc2c1 [7-PRENYLOXYCOUMARIN] | 14 |
| O=c1ccc2ccc(O)cc2o1 [UMBELLIFERONE] | 7 |
| CC1(C)C=Cc2c(ccc3ccc(=O)oc23)O1 [SESALIN] | 0 |

Tested on: Salmonella typhimurium
Test: Antimutagenic activity in Salmonella Typhimurium TA100 assessed as protection against benzo[a]pyrene-induced mutation at 8 ug/plate after 2 days by modified Ames test
Assay type: functional, Salmonella enterica subsp. enterica serovar Typhimurium
Conditions: at 8 µg/plate

| Structure (SMILES) | Activity [%] |
| --- | --- |
| COc1ccc2ccc(=O)oc2c1 [HERNIARIN] | 36 |
| O=c1ccc2ccc(OCC3CCCCC3)cc2o1 [UMBELLIFERONECYCLOHEXYLMETHYL ETHER] | 44 |
| C#CC(C)(C)Oc1ccc2ccc(=O)oc2c1 | 25 |
| CC(C)=CCOc1ccc2ccc(=O)oc2c1 [7-PRENYLOXYCOUMARIN] | 36 |
| O=c1ccc2ccc(O)cc2o1 [UMBELLIFERONE] | 22 |
| CC1(C)C=Cc2c(ccc3ccc(=O)oc23)O1 [SESALIN] | 8 |

Tested on: Salmonella typhimurium
Test: Antimutagenic activity in Salmonella Typhimurium TA102 assessed as protection against hydrogen peroxide-induced mutation at 8 ug/plate after 2 days by modified Ames test
Assay type: functional, Salmonella enterica subsp. enterica serovar Typhimurium
Conditions: at 8 µg/plate

| Structure (SMILES) | Activity [%] |
| --- | --- |
| O=c1ccc2ccc(OCC3CCCCC3)cc2o1 [UMBELLIFERONECYCLOHEXYLMETHYL ETHER] | 39 |
| O=c1ccc2ccc(O)cc2o1 [UMBELLIFERONE] | 28 |
| CC1(C)C=Cc2c(ccc3ccc(=O)oc23)O1 [SESALIN] | 22 |

Tested on: Salmonella typhimurium
Test: Antimutagenic activity in Salmonella Typhimurium TA102 assessed as protection against hydrogen peroxide-induced mutation at 4 ug/plate after 2 days by modified Ames test
Assay type: functional, Salmonella enterica subsp. enterica serovar Typhimurium
Conditions: at 4 µg/plate

| Structure (SMILES) | Activity [%] |
| --- | --- |
| COc1ccc2ccc(=O)oc2c1 [HERNIARIN] | 11 |
| O=c1ccc2ccc(OCC3CCCCC3)cc2o1 [UMBELLIFERONECYCLOHEXYLMETHYL ETHER] | 5 |
| C#CC(C)(C)Oc1ccc2ccc(=O)oc2c1 | 11 |
| CC(C)=CCOc1ccc2ccc(=O)oc2c1 [7-PRENYLOXYCOUMARIN] | 17 |
| O=c1ccc2ccc(O)cc2o1 [UMBELLIFERONE] | 13 |
| CC1(C)C=Cc2c(ccc3ccc(=O)oc23)O1 [SESALIN] | 8 |

Tested on: Salmonella typhimurium
Test: Antimutagenic activity in Salmonella Typhimurium TA100 assessed as protection against benzo[a]pyrene-induced mutation at 4 ug/plate after 2 days by modified Ames test
Assay type: functional, Salmonella enterica subsp. enterica serovar Typhimurium
Conditions: not given
Outline: as §1, with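 “TA100” for “TA102”, “5” for “100”, “benzo(a)pyrene plus 50 μL S9” for “hydrogen peroxide”, “mutagen” for “mutagen-induced revertants”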

| Structure (SMILES) | Activity [%] |
| --- | --- |
| COc1ccc2ccc(=O)oc2c1 [HERNIARIN] | 28 |
| O=c1ccc2ccc(OCC3CCCCC3)cc2o1 [UMBELLIFERONECYCLOHEXYLMETHYL ETHER] | 33 |
| C#CC(C)(C)Oc1ccc2ccc(=O)oc2c1 | 15 |
| CC(C)=CCOc1ccc2ccc(=O)oc2c1 [7-PRENYLOXYCOUMARIN] | 29 |
| O=c1ccc2ccc(O)cc2o1 [UMBELLIFERONE] | 10 |
| CC1(C)C=Cc2c(ccc3ccc(=O)oc23)O1 [SESALIN] | 1 |

Tested on: Salmonella typhimurium
Test: Antimutagenic activity in Salmonella Typhimurium TA102 assessed as protection against hydrogen peroxide-induced mutation at 1 ug/plate after 2 days by modified Ames test
Assay type: functional, Salmonella enterica subsp. enterica serovar Typhimurium
Conditions: not given
Outline: as §1

| Structure (SMILES) | Activity [%] |
| --- | --- |
| COc1ccc2ccc(=O)oc2c1 [HERNIARIN] | 0 |
| C#CC(C)(C)Oc1ccc2ccc(=O)oc2c1 | 0 |
| CC(C)=CCOc1ccc2ccc(=O)oc2c1 [7-PRENYLOXYCOUMARIN] | 9 |

Tested on: Salmonella typhimurium
Test: Antimutagenic activity in Salmonella Typhimurium TA100 assessed as protection against benzo[a]pyrene-induced mutation at 2 ug/plate after 2 days by modified Ames test
Assay type: functional, Salmonella enterica subsp. enterica serovar Typhimurium
Conditions: not given
Outline: as §1, with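 “TA100” for “TA102”, “5” for “100”, “benzo(a)pyrene plus 50 μL S9” for “hydrogen peroxide”, “mutagen” for “mutagen-induced revertants”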

| Structure (SMILES) | Activity [%] |
| --- | --- |
| COc1ccc2ccc(=O)oc2c1 [HERNIARIN] | 21 |
| C#CC(C)(C)Oc1ccc2ccc(=O)oc2c1 | 10 |
| CC(C)=CCOc1ccc2ccc(=O)oc2c1 [7-PRENYLOXYCOUMARIN] | 19 |

Tested on: Salmonella typhimurium
Test: Antimutagenic activity in Salmonella Typhimurium TA100 assessed as protection against benzo[a]pyrene-induced mutation at 32 ug/plate after 2 days by modified Ames test
Assay type: functional, Salmonella enterica subsp. enterica serovar Typhimurium
Conditions: at 32 µg/plate

| Structure (SMILES) | Activity [%] |
| --- | --- |
| CC1=CC[C@@H](O)C(C)(C)[C@H]1CC/C(C)=C/COc1ccc2ccc(=O)oc2c1 | 45 |

Tested on: not listed separately
Test: Cytotoxicity against Salmonella Typhimurium TA100 assessed as maximum non-toxic concentrations after 15 hrs by ELISA
Conditions: salmonella enterica subsp. enterica serovar typhimurium, Salmonella Typhimurium TA100 bacteria

| Structure (SMILES) | MNTC at 15 h [µg/mL] |
| --- | --- |
| O=c1ccc2ccc(OCC3CCCCC3)cc2o1 [UMBELLIFERONECYCLOHEXYLMETHYL ETHER] | 16 |

Tested on: Salmonella typhimurium
Test: Antimutagenic activity in Salmonella Typhimurium TA100 assessed as protection against benzo[a]pyrene-induced mutation at 16 ug/plate after 2 days by modified Ames test
Assay type: functional, Salmonella enterica subsp. enterica serovar Typhimurium
Conditions: at 16 µg/plate

| Structure (SMILES) | Activity [%] |
| --- | --- |
| O=c1ccc2ccc(OCC3CCCCC3)cc2o1 [UMBELLIFERONECYCLOHEXYLMETHYL ETHER] | 54 |
| O=c1ccc2ccc(O)cc2o1 [UMBELLIFERONE] | 39 |
| CC1(C)C=Cc2c(ccc3ccc(=O)oc23)O1 [SESALIN] | 20 |

Reference: ChEMBL document CHEMBL1144121, “Umbelliferone analogues and their potential to inhibit Benzo(a)pyrene- and hydrogen peroxide-induced mutations” (J Nat Prod, 1999)
